According to ChEMBL document CHEMBL1287681, “Tetrahydrocarboline analogs as MCH-1 antagonists” (Bioorg Med Chem Lett, 2010):
In brackets after ≈: the same amount, converted by molar mass. Each block holds one compound with its values, some of them ahead of it.

Assays:
[1] = Aqueous solubility of the compound in PBS buffer at pH 7.4 after 24 hrs; assay type: physicochemical
Summary of the method: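 Solubility measured in PBS at pH 7.4 after a 24 h equilibration period.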

Cytochrome P450 3A4 = Cytochrome P450 3A4 (Homo sapiens, UniProt P08684); assay: Inhibition of CYP3A4; assay type: ADME
Sequence of Cytochrome P450 3A4 (P08684 whole entry): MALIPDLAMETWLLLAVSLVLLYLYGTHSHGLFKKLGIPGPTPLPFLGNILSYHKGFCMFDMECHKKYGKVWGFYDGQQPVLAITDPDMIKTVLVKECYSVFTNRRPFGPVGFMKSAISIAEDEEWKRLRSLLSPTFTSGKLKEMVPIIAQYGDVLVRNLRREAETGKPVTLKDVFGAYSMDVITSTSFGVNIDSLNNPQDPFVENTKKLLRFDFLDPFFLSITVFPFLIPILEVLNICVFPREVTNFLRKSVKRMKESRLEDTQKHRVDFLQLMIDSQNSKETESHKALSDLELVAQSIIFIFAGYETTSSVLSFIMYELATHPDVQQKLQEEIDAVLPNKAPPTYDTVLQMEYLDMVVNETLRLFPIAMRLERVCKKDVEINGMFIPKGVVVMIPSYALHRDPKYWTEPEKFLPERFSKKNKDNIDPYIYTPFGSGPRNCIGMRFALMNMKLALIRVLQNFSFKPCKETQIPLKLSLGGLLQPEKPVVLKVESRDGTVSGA

[2] = AUC (0 to 6 hrs) in DIO mouse at 30 mg/kg, po; assay type: ADME, organism-based; set-up: time < 6 hr, dose 30 mg/kg, route oral; details: plasma
Summary of the method: (§1)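 DIO mice given 30 mg/kg orally. Plasma (ng/mL) and brain (ng/g) concentrations measured 6 h post dose; AUC determined from 0 to 6 h.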

[3] = test system: panel of 30 GPCRs and transporters (off-target); assay: Inhibition of panel of 30 GPCRs and transporters at 1 uM
[4] = Drug level in DIO mouse plasma at 30 mg/kg, po after 6 hrs; assay type: ADME, organism-based; set-up: dose 30 mg/kg, route oral; summary of the method: as §1
[5] = Plasma protein binding in DIO mouse at 30 mg/kg, po; assay type: ADME, organism-based; set-up: dose 30 mg/kg, route oral; details: read-out: PPB (converted)
Summary of the method: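 Mouse plasma protein binding determined by ultrafiltration.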

[6] = Half life in mouse liver microsome; assay type: ADME; details: liver microsomes
Summary of the method: (§2)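 Half-life in mouse or human liver microsomes, reported in min.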

Cytochrome P450 2D6 = Cytochrome P450 2D6 (Homo sapiens, UniProt P10635); assay: Inhibition of CYP2D6; assay type: ADME
Sequence of Cytochrome P450 2D6 (P10635 whole entry): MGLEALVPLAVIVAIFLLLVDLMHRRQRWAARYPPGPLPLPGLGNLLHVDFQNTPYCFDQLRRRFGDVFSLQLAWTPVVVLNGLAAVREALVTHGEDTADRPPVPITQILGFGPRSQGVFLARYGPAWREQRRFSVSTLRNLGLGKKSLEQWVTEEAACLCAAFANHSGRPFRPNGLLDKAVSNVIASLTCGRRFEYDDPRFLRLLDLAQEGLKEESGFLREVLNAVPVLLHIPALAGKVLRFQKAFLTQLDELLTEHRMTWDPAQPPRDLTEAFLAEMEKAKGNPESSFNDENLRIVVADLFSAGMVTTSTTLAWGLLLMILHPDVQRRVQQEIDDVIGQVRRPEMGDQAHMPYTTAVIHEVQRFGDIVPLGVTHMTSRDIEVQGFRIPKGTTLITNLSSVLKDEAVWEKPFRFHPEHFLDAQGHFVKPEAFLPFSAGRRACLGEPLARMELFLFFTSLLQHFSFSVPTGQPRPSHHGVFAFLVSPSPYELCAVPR

[7] = Ratio of drug level in brain to plasma in lean mouse at 10 mg/kg, po; details: read-out: BPR
[8] = target: T1, Melanin-concentrating hormone receptor 1 (Homo sapiens, UniProt Q99705); assay: Displacement of [3H]4-(benzyloxy)-1-(1-(2-(pyrrolidin-1-yl)ethyl)-1H-indazol-5-yl)pyridin-2(1H)-one from MCH-1 receptor expressed in CHO-K1 cells; assay type: cell-based
T1 sequence (Q99705 whole entry): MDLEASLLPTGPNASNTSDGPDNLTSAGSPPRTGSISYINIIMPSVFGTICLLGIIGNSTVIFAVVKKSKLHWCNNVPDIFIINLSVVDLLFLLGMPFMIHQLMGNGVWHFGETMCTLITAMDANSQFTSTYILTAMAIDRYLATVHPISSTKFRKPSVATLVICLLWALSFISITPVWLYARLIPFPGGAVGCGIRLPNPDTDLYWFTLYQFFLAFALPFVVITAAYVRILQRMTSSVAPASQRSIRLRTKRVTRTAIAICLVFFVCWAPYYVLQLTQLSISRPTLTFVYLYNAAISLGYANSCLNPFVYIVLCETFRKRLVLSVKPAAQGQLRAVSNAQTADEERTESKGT
Summary of the method: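 Membranes from stable CHO-K1 cells expressing human MCH-1 receptor (8.92 µg protein) incubated 60 min at 25 °C with 1.4 nM tritiated indazolyl-pyridinone radioligand ± test compound in 50 mM Tris–HCl, pH 7.4. Nonspecific binding defined with 50 µM of a piperazinylpropyl urea ligand. Values are means of at least two determinations, each within 40% of the mean.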

Cytochrome P450 1A2 = target: T2, Cytochrome P450 1A2 (Homo sapiens, UniProt P05177); assay: (§3) Inhibition of CYP1A2; assay type: ADME
T2 sequence (P05177 whole entry): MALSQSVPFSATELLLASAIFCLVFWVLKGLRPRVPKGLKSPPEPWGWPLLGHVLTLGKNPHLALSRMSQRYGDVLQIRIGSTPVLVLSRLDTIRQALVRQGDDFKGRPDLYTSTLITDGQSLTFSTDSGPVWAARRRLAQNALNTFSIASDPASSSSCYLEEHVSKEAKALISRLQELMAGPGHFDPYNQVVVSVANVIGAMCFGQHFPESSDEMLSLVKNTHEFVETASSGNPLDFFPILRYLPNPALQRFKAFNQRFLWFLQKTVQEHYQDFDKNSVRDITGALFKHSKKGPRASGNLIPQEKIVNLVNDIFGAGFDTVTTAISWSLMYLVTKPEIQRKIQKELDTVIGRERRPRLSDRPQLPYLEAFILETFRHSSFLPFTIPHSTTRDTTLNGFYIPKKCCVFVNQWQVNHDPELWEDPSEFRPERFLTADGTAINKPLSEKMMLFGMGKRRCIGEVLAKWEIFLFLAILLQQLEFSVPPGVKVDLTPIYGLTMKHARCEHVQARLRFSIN

[9] = Half life in human liver microsome; assay type: ADME; details: liver microsomes; summary of the method: as §2
Mus musculus [10] = assay: Antiobesity activity in diet-induced obese mouse assessed as reduction in body weight at 30 mg/kg qd; assay type: functional; set-up: scale not given: the % may be the effect or the level left
Summary of the method: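 Male C57BL/6J diet-induced obese mice dosed orally once daily, 30 mg/kg in 1% methylcellulose in water, for 5 days. Body weight tracked daily; % difference from vehicle control on Day 6. Adjusted means, n = 8–10, ANCOVA with Day 1 body weight as covariate, then Dunnett's test.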

Cytochrome P450 2B6 = target: T3, Cytochrome P450 2B6 (Homo sapiens, UniProt P20813); assay: Inhibition of CYP2B6; assay type: ADME
T3 sequence (P20813 whole entry): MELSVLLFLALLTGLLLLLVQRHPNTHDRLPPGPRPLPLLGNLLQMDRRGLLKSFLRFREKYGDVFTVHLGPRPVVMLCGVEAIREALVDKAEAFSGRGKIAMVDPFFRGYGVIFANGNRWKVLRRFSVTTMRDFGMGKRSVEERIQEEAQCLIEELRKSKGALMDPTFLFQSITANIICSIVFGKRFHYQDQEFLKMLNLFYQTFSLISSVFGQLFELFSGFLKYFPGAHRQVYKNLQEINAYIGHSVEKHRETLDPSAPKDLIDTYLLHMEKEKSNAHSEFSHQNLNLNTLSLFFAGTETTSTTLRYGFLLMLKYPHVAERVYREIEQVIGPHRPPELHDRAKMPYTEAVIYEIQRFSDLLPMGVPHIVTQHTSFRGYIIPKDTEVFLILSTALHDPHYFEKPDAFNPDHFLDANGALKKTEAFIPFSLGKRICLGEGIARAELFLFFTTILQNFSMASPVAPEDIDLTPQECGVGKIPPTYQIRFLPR

[11] = target: T1, Melanin-concentrating hormone receptor 1; assay: Antagonist activity at MCH-1 receptor; assay type: functional
Summary of the method: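 Functional antagonism read as Ca2+ mobilization in an Aequorin cell line expressing recombinant MCH-1 receptor, run by a contract lab.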

[12] = Drug level in DIO mouse brain at 30 mg/kg, po after 6 hrs; assay type: ADME, organism-based; set-up: dose 30 mg/kg, route oral; details: read-out: Drug uptake; summary of the method: as §1
[13] = Ionisation constant for the compound; assay type: physicochemical
[14] = Ratio of drug level in brain to plasma in DIO mouse at 30 mg/kg, po; details: read-out: BPR
Mus musculus [15] = assay: Antiobesity activity in diet-induced obese mouse assessed as reduction in body weight at 60 mg/kg qd; assay type: functional; set-up: scale not given: the % may be the effect or the level left
Mus musculus [16] = assay: Antiobesity activity in diet-induced obese mouse assessed as reduction in body weight at 30 mg/kg bid; assay type: functional; set-up: scale not given: the % may be the effect or the level left
CYP1A2 = target: T4, CYP1A2 (Homo sapiens, UniProt P05177); assay: as §3; assay type: ADME
T4 sequence (P05177 whole entry): T2 sequence (P05177 whole entry)

Cytochrome P450 2C9 = Cytochrome P450 2C9 (Homo sapiens, UniProt P11712)
Sequence of Cytochrome P450 2C9 (P11712 whole entry): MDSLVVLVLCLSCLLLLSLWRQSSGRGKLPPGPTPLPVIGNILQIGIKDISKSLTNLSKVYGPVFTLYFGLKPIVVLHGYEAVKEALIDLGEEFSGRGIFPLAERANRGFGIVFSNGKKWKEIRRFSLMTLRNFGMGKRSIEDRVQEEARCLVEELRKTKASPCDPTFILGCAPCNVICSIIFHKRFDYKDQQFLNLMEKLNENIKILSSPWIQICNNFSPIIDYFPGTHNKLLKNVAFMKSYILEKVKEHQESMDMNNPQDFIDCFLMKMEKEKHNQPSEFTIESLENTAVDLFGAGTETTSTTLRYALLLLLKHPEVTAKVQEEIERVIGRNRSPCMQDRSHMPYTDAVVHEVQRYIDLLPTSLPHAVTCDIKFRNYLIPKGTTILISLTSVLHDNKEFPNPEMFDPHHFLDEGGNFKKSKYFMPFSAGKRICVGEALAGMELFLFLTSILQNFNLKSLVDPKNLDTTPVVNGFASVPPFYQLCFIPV

Cytochrome P450 2C19 = Cytochrome P450 2C19 (Homo sapiens, UniProt P33261)
Sequence of Cytochrome P450 2C19 (P33261 whole entry): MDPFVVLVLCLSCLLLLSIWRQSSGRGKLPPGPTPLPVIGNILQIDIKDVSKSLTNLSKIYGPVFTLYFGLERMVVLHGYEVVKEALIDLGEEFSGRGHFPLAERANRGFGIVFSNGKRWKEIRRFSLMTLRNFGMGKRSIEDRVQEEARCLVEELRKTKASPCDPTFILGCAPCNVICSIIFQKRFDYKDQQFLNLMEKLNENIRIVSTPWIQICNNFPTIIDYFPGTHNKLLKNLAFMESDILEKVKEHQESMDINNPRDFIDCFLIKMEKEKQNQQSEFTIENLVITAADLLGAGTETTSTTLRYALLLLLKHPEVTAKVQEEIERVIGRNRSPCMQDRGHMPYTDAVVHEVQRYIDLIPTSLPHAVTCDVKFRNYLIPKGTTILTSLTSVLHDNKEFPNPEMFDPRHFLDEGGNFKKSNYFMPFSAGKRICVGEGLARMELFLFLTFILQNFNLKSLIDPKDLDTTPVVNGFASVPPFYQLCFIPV

[17] = Stability in human liver microsome assessed as compound remaining after 1 hr; assay type: ADME; details: liver microsomes, read-out: Stability
Summary of the method: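 Human liver microsome incubation; percentage of parent remaining after 1 h.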

- solubility at 24 h [1]: 110 µM (≈ 43.9 µg/mL)
- IC50 (Cytochrome P450 3A4): 67 µM
- AUC(0-t) at 6 h [2]: 27 µg·h/mL
- inhibition [3]: < 55%
- concentration at 6 h [4]: 5.03 µg/mL
- fraction unbound [5]: 0.016
- half-life [6]: > 16.7 h
- IC50 (Cytochrome P450 2D6): > 10 µM
- Kp [7]: 0.9
- Ki [8]: 0.0045 µM
- IC50 (Cytochrome P450 1A2): > 10 µM
- half-life [9]: 12.8 h
- IC50 (Cytochrome P450 2B6): > 10 µM
Compound: CN1CCc2c(c3ccc(-n4ccc(OCc5ccccc5)cc4=O)cc3n2C)C1
- Activity (Mus musculus [10]): 7.2%

- Ki [8]: 0.011 µM
Compound: Cn1c2c(c3ccc(-n4ccc(-c5ccc(Cl)cc5)cc4=O)cc31)CCNC2

- Ki [8]: 0.0076 µM
Compound: COc1ccc(-c2ccn(-c3ccc4c5c(n(C)c4c3)CCNC5)c(=O)c2)c(C)c1

- Ki [8]: 0.017 µM
Compound: COc1cc(Cl)ccc1-c1ccn(-c2ccc3c4c(n(C)c3c2)CNCC4)c(=O)c1

- Ki [8]: 0.0024 µM
Compound: CSc1ccc(-c2ccn(-c3ccc4c5c(n(C)c4c3)CCNC5)c(=O)c2)cc1

- solubility at 24 h [1]: > 500 µM
- IC50 (Cytochrome P450 3A4): 12 µM
- AUC(0-t) at 6 h [2]: 41.3 µg·h/mL
- IC50 [11]: 0.0144 µM
- concentration at 6 h [12]: 4.01 µg/mL
- concentration at 6 h [4]: 8.03 µg/mL
- fraction unbound [5]: 0.059
- pKa [13]: 8.81
- half-life [6]: 8.03 h
- IC50 (Cytochrome P450 2D6): > 10 µM
- Kp [14]: 0.51
- Ki [8]: 0.0049 µM
- IC50 (Cytochrome P450 1A2): > 10 µM
- half-life [9]: 7.5 h
- IC50 (Cytochrome P450 2B6): > 10 µM
Compound: Cn1c2c(c3ccc(-n4ccc(OCc5ccccc5)cc4=O)cc31)CCNC2
- Activity (Mus musculus [10]): 9.1%

- Ki [8]: 0.015 µM
Compound: Cn1c2c(c3ccc(-n4ccc(-c5ccccc5)cc4=O)cc31)CNCC2

- Ki [8]: 0.0076 µM
Compound: CN1CCc2c(n(C)c3cc(-n4ccc(OCc5ccc(Cl)cc5)cc4=O)ccc23)C1

- Ki [8]: 0.168 µM
Compound: CC(=O)N1CCc2c(c3ccc(-n4ccc(OCc5ccccc5)cc4=O)cc3n2C)C1

- Ki [8]: 0.0027 µM
Compound: Cn1c2c(c3ccc(-n4ccc(-c5ccc(Cl)cc5)cc4=O)cc31)CNCC2

- Ki [8]: 0.025 µM
Compound: CN1CCc2c(n(C)c3cc(-n4ccc(OCc5ccc(C(F)(F)F)cc5)cc4=O)ccc23)C1

- Ki [8]: 0.011 µM
Compound: Cn1c2c(c3ccc(-n4ccc(-c5ccc(C(F)(F)F)cc5)cc4=O)cc31)CCNC2

- Ki [8]: 0.0056 µM
Compound: CN1CCc2c(n(C)c3cc(-n4ccc(-c5ccc(Cl)cc5)cc4=O)ccc23)C1

- solubility at 24 h [1]: 93 µM (≈ 37.2 µg/mL)
- IC50 (Cytochrome P450 3A4): 24 µM
- half-life [6]: 1.05 h
- IC50 (Cytochrome P450 2D6): > 10 µM
- Ki [8]: 0.0052 µM
- IC50 (Cytochrome P450 1A2): > 10 µM
- half-life [9]: > 16.7 h
- IC50 (Cytochrome P450 2B6): > 10 µM
Compound: CN1CCc2c(n(C)c3cc(-n4ccc(OCc5ccccc5)cc4=O)ccc23)C1

- Ki [8]: 0.007 µM
Compound: COc1cc(Cl)ccc1-c1ccn(-c2ccc3c4c(n(C)c3c2)CCNC4)c(=O)c1

- Ki [8]: 0.0042 µM
Compound: Cn1c2c(c3ccc(-n4ccc(OCc5ccc(Cl)cc5)cc4=O)cc31)CNCC2

- Ki [8]: 0.014 µM
Compound: COc1ccc(-c2ccn(-c3ccc4c5c(n(C)c4c3)CNCC5)c(=O)c2)c(C)c1

- AUC(0-t) at 6 h [2]: 14.8 µg·h/mL
- concentration at 6 h [12]: 1.38 µg/mL
- concentration at 6 h [4]: 1.95 µg/mL
- fraction unbound [5]: 0.086
- pKa [13]: 8.63
- Kp [14]: 0.72
- IC50 (CYP1A2): > 10 µM
Compound: O=c1cc(OCc2ccccc2)ccn1-c1ccc2c(cnn2CCN2CCCC2)c1
- Activity (Mus musculus [15]): 2.8%
- Activity (Mus musculus [16]): 6%

- Ki [8]: 0.0036 µM
Compound: Cn1c2c(c3ccc(-n4ccc(OCc5ccccc5)cc4=O)cc31)CN(CCO)CC2

- Ki [8]: 0.0067 µM
Compound: Cn1c2c(c3ccc(-n4ccc(OCc5ccc(C(F)(F)F)cc5)cc4=O)cc31)CNCC2

- Ki [8]: 0.0084 µM
Compound: CSc1ccc(-c2ccn(-c3ccc4c5c(n(C)c4c3)CNCC5)c(=O)c2)cc1

- Ki [8]: 0.0078 µM
Compound: CN1CCc2c(c3ccc(-n4ccc(-c5ccc(F)cc5)cc4=O)cc3n2C)C1

- Ki [8]: 0.014 µM
Compound: CN1CCc2c(n(C)c3cc(-n4ccc(-c5ccc(Cl)cc5Cl)cc4=O)ccc23)C1

- Ki [8]: 0.0072 µM
Compound: Cn1c2c(c3ccc(-n4ccc(-c5ccc(Cl)cc5Cl)cc4=O)cc31)CNCC2

- solubility at 24 h [1]: 470 µM (≈ 181 µg/mL)
- IC50 (Cytochrome P450 3A4): 68 µM
- IC50 (Cytochrome P450 2C9): > 10 µM
- IC50 (Cytochrome P450 2C19): > 10 µM
- IC50 (Cytochrome P450 2D6): > 10 µM
- Ki [8]: 0.0038 µM
- IC50 (Cytochrome P450 1A2): > 10 µM
- remaining at 1 h [17]: 98.4%
- half-life [9]: 7.7 h
- IC50 (Cytochrome P450 2B6): > 10 µM
Compound: Cn1c2c(c3ccc(-n4ccc(OCc5ccccc5)cc4=O)cc31)CNCC2

- Ki [8]: 0.128 µM
Compound: Cn1c2c(c3ccc(-n4ccc(-c5ccc(Cl)cn5)cc4=O)cc31)CCNC2

- Ki [8]: 0.708 µM
Compound: CN1CCc2c(n(C)c3cc(-n4ccc(-c5ccc(F)cn5)cc4=O)ccc23)C1

- Ki [8]: 0.0026 µM
Compound: COc1ccc(-c2ccn(-c3ccc4c5c(n(C)c4c3)CCNC5)c(=O)c2)cc1

- Ki [8]: 0.0042 µM
Compound: Cn1c2c(c3ccc(-n4ccc(-c5ccc(C(F)(F)F)cc5)cc4=O)cc31)CNCC2

- Ki [8]: 0.014 µM
Compound: COc1ccc(-c2ccn(-c3ccc4c5c(n(C)c4c3)CNCC5)c(=O)c2)cc1
